Our source for the inhibition, Activity and IC50 values is ChEMBL document CHEMBL4145574, “Inhibition of Breast Cancer Cell Migration by Cyclotides Isolated from Pombalia calceolaria” (J Nat Prod, 2018).

Data set [1] concerns MDA-MB-231. In words: Inhibition of cell migration in human MDA-MB-231 cells at 1 uM incubated for 22 hrs by scratch wound healing assay relative to control. Particulars: MDA-MB-231, 22 h.
The subject of data set [2] is MDA-MB-231. As to the kind of experiment: Cytotoxicity against human MDA-MB-231 cells assessed as cell death at 20 uM after 24 hrs by MTS assay relative to control. Format: functional. In short, it runs like this: (§1)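 MDA-MB-231 cells in DMEM with 10% FBS at 37 °C, 5% CO2, seeded at 4 × 10^3 cells/well. After 24 h, seven concentrations (20−0.03 μM) were added in triplicate, with doxorubicin as control. After 24 h exposure, MTS was added for 4 h at 37 °C and absorbance read at 490 nm. Viability is relative to control wells; IC50 is from nonlinear regression. At least two independent experiments.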
In general terms: Tetrazolium assays rely on reduction of a dye to a coloured formazan, in cell work by metabolically active cells.

In data set [3] the test system is MDA-MB-231. As to the kind of experiment: Cytotoxicity against human MDA-MB-231 cells assessed as cell death after 24 hrs by MTS assay. Format: functional, cell-based. The conditions noted are these: MDA-MB-231, 24 h. In short, it runs like this:
as §1

For data set [4], the system named is MDA-MB-231. In words: Cytotoxicity against human MDA-MB-231 cells assessed as membrane disintegration at 10 uM. In kind it is cell-based. Particulars: mda-mb-231, 10 µM. In short, it runs like this:
(§2)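 Toxicity was judged visually during the wound-healing assay. MDA-MB-231 monolayers were scratched, then incubated 22 h at 37 °C in medium with 10% FBS and compound at 10, 5, 2 or 1 μM. Cells were scored for detachment and for morphological change (volume reduction, membrane disintegration).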

The test system of data set [5] is MDA-MB-231. In words: Cytotoxicity against human MDA-MB-231 cells assessed as reduction in cell volume at 2 to 5 uM. In kind it is cell-based. The conditions noted are these: mda-mb-231, 5 µM. The essentials: as §2
The subject of data set [6] is MDA-MB-231. In words: Cytotoxicity against human MDA-MB-231 cells assessed as reduction in cell volume at 10 uM. In kind it is cell-based. Particulars: mda-mb-231, 10 µM. In short, it runs like this:
as §2

The subject of data set [7] is MDA-MB-231. In words: Cytotoxicity against human MDA-MB-231 cells assessed as cell detachment at 2 to 5 uM. The conditions noted are these: mda-mb-231, 5 µM. Format: cell-based. The essentials: as §2
The test system of data set [8] is MDA-MB-231. In words: Cytotoxicity against human MDA-MB-231 cells assessed as membrane disintegration at 2 to 5 uM. Format: cell-based. The conditions noted are these: mda-mb-231, 5 µM. In short, it runs like this: as §2
The test system of data set [9] is MDA-MB-231. As to the kind of experiment: Cytotoxicity against human MDA-MB-231 cells assessed as cell detachment at 10 uM. Format: cell-based. Particulars: mda-mb-231, 10 µM. In short, it runs like this:
as §2

Data set [10] deals with MDA-MB-231. As to the kind of experiment: Inhibition of cell migration in human MDA-MB-231 cells at 5 uM incubated for […] by scratch wound healing assay relative to control. In kind it is functional. In short, it runs like this: (§3)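 MDA-MB-231 cells were seeded at 1 × 10^5 cells/well and grown to a confluent monolayer, then scratched with a pipet tip. Debris was rinsed with FBS-free medium. Cells were incubated 22 h at 37 °C in 10% FBS medium with compound (10, 5, 2, 1 μM), with colchicine as positive control. Wound areas were imaged at 0 and 22 h and measured. Two independent experiments in triplicate, reported as mean ± SD.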

Data set [11] concerns MDA-MB-231. In words: Inhibition of cell migration in human MDA-MB-231 cells at 2 uM incubated for […] by scratch wound healing assay relative to control. In kind it is functional. The essentials: as §3
The test system of data set [12] is MDA-MB-231. As to the kind of experiment: Inhibition of cell migration in human MDA-MB-231 cells at 10 uM […] by scratch wound healing assay relative to control. Format: functional. The conditions noted are these: MDA-MB-231, 22 h, in the assay text read “22 hrs” for “24 hrs”. In short, it runs like this: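 MDA-MB-231 cells in DMEM + 10% FBS, 37 °C, 5% CO2; 1 × 10^5 cells/well grown to confluence, monolayer scratched with pipet tip, debris rinsed with FBS-free medium. Incubated 22 h at 37 °C in 10% FBS medium with compound (10, 5, 2, 1 μM). Wound areas imaged at 0 and 22 h and measured; cell toxicity judged visually. Colchicine positive control. Two independent experiments in triplicate, mean ± SD.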

The term inhibition denotes the percentage by which the read-out fell short of the control. High values mean a strong effect, low ones a weak effect. What is called IC50 is the point on the concentration scale where inhibition reaches its midpoint.

Where a SMILES comes first, the peptide text is derived from it. Bridges are numbered along the chain shown (N, C = ends).

`CC[C@H](C)[C@@H]1NC(=O)[C@H](C)NC(=O)[C@H]([C@@H](C)O)NC(=O)[C@H]([C@@H](C)CC)NC(=O)[C@H]([C@@H](C)O)NC(=O)[C@@H]2CSSC[C@@H]3NC(=O)[C@H](C(C)C)NC(=O)[C@H](CCCNC(=N)N)NC(=O)[C@H](CC(=O)O)NC(=O)[C@H](CCCNC(=N)N)NC(=O)[C@@H]4CSSC[C@H](NC(=O)[C@H](CO)NC(=O)[C@H](CCC(=O)O)NC(=O)[C@H](C)NC(=O)[C@H](CSSC[C@H](NC(=O)CNC(=O)[C@H](CC(C)C)NC1=O)C(=O)N[C@@H](CO)C(=O)N4)NC(=O)[C@@H]1CCCN1C(=O)[C@H](CC(C)C)NC(=O)CNC(=O)[C@H](CC(=O)O)NC(=O)[C@H](Cc1ccc(O)cc1)NC3=O)C(=O)N[C@@H](C(C)C)C(=O)N[C@@H](Cc1ccccc1)C(=O)N[C@@H]([C@@H](C)CC)C(=O)N1CCC[C@H]1C(=O)N2` (cyclo(AESCVFIPCTITAILGCSCRDRVCYDGLPC); disulfide 4-19, 9-24, 17-30) [listing 1 of 2 here]: in data set [1], 1 µM produced 0% inhibition. Further, the Activity in data set [2] was greater than 80%.

For the compound `CC[C@H](C)[C@@H]1NC(=O)[C@H](C)NC(=O)[C@H]([C@@H](C)O)NC(=O)[C@H](C(C)C)NC(=O)[C@@H]2CSSC[C@@H]3NC(=O)[C@H](C(C)C)NC(=O)[C@H](CCCNC(=N)N)NC(=O)[C@H](CC(=O)O)NC(=O)[C@H](CCCN)NC(=O)[C@@H]4CSSC[C@H](NC(=O)[C@H](CO)NC(=O)[C@H](CCC(=O)O)NC(=O)[C@H](C)NC(=O)[C@H](CSSC[C@H](NC(=O)CNC(=O)[C@H](CC(C)C)NC1=O)C(=O)N[C@@H](CO)C(=O)N4)NC(=O)[C@@H]1CCCN1C(=O)[C@H]([C@@H](C)CC)NC(=O)CNC(=O)[C@H](CC(N)=O)NC(=O)[C@H](Cc1ccc(O)cc1)NC3=O)C(=O)N[C@@H](C(C)C)C(=O)N[C@@H](Cc1ccccc1)C(=O)N[C@@H]([C@@H](C)CC)C(=O)N1CCC[C@H]1C(=O)N2` [listing 1 of 2 here], the IC50 in [3] was determined as 2.7 µM. Also, the Activity result in data set [4], in data set [5], in data set [6], in data set [7], in data set [8] and in data set [9] was “Toxic” in each case.

Take `COc1cccc2c1C(=O)c1c(O)c3c(c(O)c1C2=O)C[C@@](O)(C(=O)CO)C[C@@H]3O[C@H]1C[C@H](N)[C@H](O)[C@H](C)O1` [DOXORUBICIN]: in [3], the IC50 amounted to 0.9 µM.

As to `CC[C@H](C)[C@@H]1NC(=O)[C@H](C)NC(=O)[C@H](CO)NC(=O)[C@H](CO)NC(=O)[C@H]([C@@H](C)CC)NC(=O)[C@@H]2CSSC[C@@H]3NC(=O)[C@H](C(C)C)NC(=O)[C@H](CCCN)NC(=O)[C@H](CC(N)=O)NC(=O)[C@H](CCCN)NC(=O)[C@@H]4CSSC[C@H](NC(=O)[C@H](CO)NC(=O)[C@H](CCC(=O)O)NC(=O)CNC(=O)[C@H](CSSC[C@H](NC(=O)CNC1=O)C(=O)N[C@@H](CO)C(=O)N4)NC(=O)[C@@H]1CCCN1C(=O)[C@H]([C@@H](C)CC)NC(=O)CNC[C@@H](C(N)=O)NC(=O)[C@H](CCCN)NC(=O)[C@H](Cc1ccc(O)cc1)NC3=O)C(=O)N[C@@H](C(C)C)C(=O)N[C@@H](Cc1c[nH]c3ccccc13)C(=O)N[C@@H]([C@@H](C)CC)C(=O)N1CCC[C@H]1C(=O)N2` [listing 1 of 2 here], 5 µM produced 60% inhibition in [10]. Also, testing at 1 µM in data set [1] gave an inhibition of 15%. Moreover, in data set [2], the Activity was greater than 80%. This compound registered an inhibition at 2 µM in data set [11] of 50%.

`CC[C@H](C)[C@@H]1NC(=O)[C@H](C)NC(=O)[C@H]([C@@H](C)O)NC(=O)[C@H]([C@@H](C)CC)NC(=O)[C@H]([C@@H](C)O)NC(=O)[C@@H]2CSSC[C@@H]3NC(=O)[C@H](C(C)C)NC(=O)[C@H](CCCNC(=N)N)NC(=O)[C@H](CC(=O)O)NC(=O)[C@H](CCCNC(=N)N)NC(=O)[C@@H]4CSSC[C@H](NC(=O)[C@H](CO)NC(=O)[C@H](CCC(=O)O)NC(=O)[C@H](C)NC(=O)[C@H](CSSC[C@H](NC(=O)CNC(=O)[C@H](CC(C)C)NC1=O)C(=O)N[C@@H](CO)C(=O)N4)NC(=O)[C@@H]1CCCN1C(=O)[C@H](CC(C)C)NC(=O)CNC(=O)[C@H](CC(=O)O)NC(=O)[C@H](Cc1ccc(O)cc1)NC3=O)C(=O)N[C@@H](C(C)C)C(=O)N[C@@H](Cc1ccccc1)C(=O)N[C@@H]([C@@H](C)CC)C(=O)N1CCC[C@H]1C(=O)N2` (cyclo(AESCVFIPCTITAILGCSCRDRVCYDGLPC); disulfide 4-19, 9-24, 17-30) [listing 2 of 2 here]: the IC50 in data set [3] stood at 1.8 µM. Further, the Activity entry in data set [4], in data set [5], in data set [6], in data set [7], in [8] and in data set [9] was “Toxic” throughout.

In data set [12], `COc1cc2c(c(OC)c1OC)-c1ccc(OC)c(=O)cc1[C@@H](NC(C)=O)CC2` [COLCHICINE] registered an inhibition at 10 µM of 85%. Besides, in [1], testing at 1 µM gave an inhibition of 75%.

`CC[C@H](C)[C@@H]1NC(=O)[C@H](C)NC(=O)[C@H](CO)NC(=O)[C@H](CO)NC(=O)[C@H]([C@@H](C)CC)NC(=O)[C@@H]2CSSC[C@@H]3NC(=O)[C@H](C(C)C)NC(=O)[C@H](CCCN)NC(=O)[C@H](CC(N)=O)NC(=O)[C@H](CCCN)NC(=O)[C@@H]4CSSC[C@H](NC(=O)[C@H](CO)NC(=O)[C@H](CCC(=O)O)NC(=O)CNC(=O)[C@H](CSSC[C@H](NC(=O)CNC1=O)C(=O)N[C@@H](CO)C(=O)N4)NC(=O)[C@@H]1CCCN1C(=O)[C@H]([C@@H](C)CC)NC(=O)CNC[C@@H](C(N)=O)NC(=O)[C@H](CCCN)NC(=O)[C@H](Cc1ccc(O)cc1)NC3=O)C(=O)N[C@@H](C(C)C)C(=O)N[C@@H](Cc1c[nH]c3ccccc13)C(=O)N[C@@H]([C@@H](C)CC)C(=O)N1CCC[C@H]1C(=O)N2` [listing 2 of 2 here]: the IC50 in data set [3] was 9.8 µM. Besides, the Activity result in data set [4], in data set [6] and in [9] was “Toxic” each time.

As for `CC[C@H](C)[C@@H]1NC(=O)[C@H](C)NC(=O)[C@H]([C@@H](C)O)NC(=O)[C@H](C(C)C)NC(=O)[C@@H]2CSSC[C@@H]3NC(=O)[C@H](C(C)C)NC(=O)[C@H](CCCNC(=N)N)NC(=O)[C@H](CC(=O)O)NC(=O)[C@H](CCCN)NC(=O)[C@@H]4CSSC[C@H](NC(=O)[C@H](CO)NC(=O)[C@H](CCC(=O)O)NC(=O)[C@H](C)NC(=O)[C@H](CSSC[C@H](NC(=O)CNC(=O)[C@H](CC(C)C)NC1=O)C(=O)N[C@@H](CO)C(=O)N4)NC(=O)[C@@H]1CCCN1C(=O)[C@H]([C@@H](C)CC)NC(=O)CNC(=O)[C@H](CC(N)=O)NC(=O)[C@H](Cc1ccc(O)cc1)NC3=O)C(=O)N[C@@H](C(C)C)C(=O)N[C@@H](Cc1ccccc1)C(=O)N[C@@H]([C@@H](C)CC)C(=O)N1CCC[C@H]1C(=O)N2` [listing 2 of 2 here], in data set [1], the inhibition at 1 µM came out at 0%. Besides, the Activity in [2] is recorded as greater than 80%.
